# In ChEMBL document CHEMBL3351655, “Scaffold decoration at positions 5 and 8 of 1,2,4-triazolo[1,5-c]pyrimidines to explore the antagonist profiling on adenosine receptors: a preliminary structure-activity relationship study” (J Med Chem, 2014):
# Columns and labels:
# Adenosine receptor A2a = Adenosine receptor A2a (Homo sapiens, UniProt P29274); assay: Displacement of [3H]NECA from human adenosine A2A receptor expressed in CHO cells; format: cell-based
# Adenosine receptor A3 = molecular target: T1, Adenosine receptor A3 (Homo sapiens, UniProt P0DMS8); assay: Displacement of [3H]NECA from human adenosine A3 receptor expressed in CHO cells; format: cell-based
# T1 sequence (P0DMS8 whole entry): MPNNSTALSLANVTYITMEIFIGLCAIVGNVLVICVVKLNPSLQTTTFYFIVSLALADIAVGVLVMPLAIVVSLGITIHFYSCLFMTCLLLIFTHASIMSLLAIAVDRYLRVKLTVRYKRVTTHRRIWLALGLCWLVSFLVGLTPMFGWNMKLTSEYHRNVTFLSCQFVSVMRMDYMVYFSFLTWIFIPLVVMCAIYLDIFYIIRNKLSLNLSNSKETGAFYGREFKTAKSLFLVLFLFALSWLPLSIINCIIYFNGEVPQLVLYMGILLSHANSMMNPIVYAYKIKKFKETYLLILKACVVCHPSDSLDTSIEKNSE
# Outline: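 Radioligand [³H]NECA was used on membranes from stably transfected CHO cells, prepared by a 1000g clearing spin then pelleting at 100 000g. Pellets were resuspended in binding buffer, frozen in liquid nitrogen and stored. Nonspecific binding was defined with 100 μM R-PIA.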
# Adenosine receptor A1 = molecular target: T2, Adenosine receptor A1 (Homo sapiens, UniProt P30542); assay: Displacement of [3H]CCPA from human adenosine A1 receptor expressed in CHO cells; format: cell-based
# T2 sequence (P30542 whole entry): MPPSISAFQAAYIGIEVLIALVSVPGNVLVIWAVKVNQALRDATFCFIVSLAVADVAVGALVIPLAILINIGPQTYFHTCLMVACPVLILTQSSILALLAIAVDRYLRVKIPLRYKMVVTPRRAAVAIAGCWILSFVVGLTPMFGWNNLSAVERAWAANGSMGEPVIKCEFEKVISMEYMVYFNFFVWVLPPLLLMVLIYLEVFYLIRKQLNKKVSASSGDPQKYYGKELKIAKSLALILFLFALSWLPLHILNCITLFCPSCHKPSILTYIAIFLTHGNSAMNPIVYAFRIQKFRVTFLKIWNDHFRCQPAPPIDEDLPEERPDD
# Outline: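 Stably transfected CHO cells were homogenised and spun at 1000g to remove nuclei and fragments. Membranes were then pelleted at 100 000g, resuspended in binding buffer, frozen in liquid nitrogen and stored. Radioligand was [³H]CCPA, with nonspecific binding defined by 1 mM theophylline.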
# Adenosine receptor A2b = molecular target: T3, Adenosine receptor A2b (Homo sapiens, UniProt P29275); assay: Antagonist activity at human adenosine A2B receptor expressed in CHO cells assessed as inhibition of NECA-stimulated adenylyl cyclase activity; format: functional, cell-based
# T3 sequence (P29275 whole entry): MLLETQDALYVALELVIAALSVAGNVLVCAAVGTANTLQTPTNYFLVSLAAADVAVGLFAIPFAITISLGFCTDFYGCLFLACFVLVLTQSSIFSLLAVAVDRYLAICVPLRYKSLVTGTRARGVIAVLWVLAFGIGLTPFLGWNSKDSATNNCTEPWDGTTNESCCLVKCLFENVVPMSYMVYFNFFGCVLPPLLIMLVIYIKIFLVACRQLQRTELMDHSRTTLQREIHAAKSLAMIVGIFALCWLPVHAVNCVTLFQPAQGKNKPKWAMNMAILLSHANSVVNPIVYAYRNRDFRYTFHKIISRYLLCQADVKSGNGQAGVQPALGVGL
# Outline: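 Membranes from stably transfected CHO cells, made with a single high-speed centrifugation of the homogenate. Incubated 20 min with about 150 000 cpm [α-³²P]ATP, in a mixture without EGTA and NaCl. IC50 for concentration-dependent inhibition of NECA-stimulated adenylyl cyclase was fitted with the Hill equation and converted to Ki by Cheng–Prusoff.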
# CHO [1] = assay: Selectivity ratio of Ki for human adenosine A2A receptor expressed in CHO cells to Ki for human adenosine A3 receptor expressed in CHO cells; format: cell-based
# CHO [2] = assay: Selectivity ratio of Ki for human adenosine A1 receptor expressed in CHO cells to Ki for human adenosine A2A receptor expressed in CHO cells; format: cell-based
# [3] = molecular target: Adenosine receptors; A1 & A3 (Homo sapiens) (UniProt P30542+P0DMS8); assay: Selectivity ratio of Ki for human adenosine A1 receptor expressed in CHO cells to Ki for human adenosine A3 receptor expressed in CHO cells; format: cell-based
# Adenosine receptor A2a, sequence (P29274 whole entry): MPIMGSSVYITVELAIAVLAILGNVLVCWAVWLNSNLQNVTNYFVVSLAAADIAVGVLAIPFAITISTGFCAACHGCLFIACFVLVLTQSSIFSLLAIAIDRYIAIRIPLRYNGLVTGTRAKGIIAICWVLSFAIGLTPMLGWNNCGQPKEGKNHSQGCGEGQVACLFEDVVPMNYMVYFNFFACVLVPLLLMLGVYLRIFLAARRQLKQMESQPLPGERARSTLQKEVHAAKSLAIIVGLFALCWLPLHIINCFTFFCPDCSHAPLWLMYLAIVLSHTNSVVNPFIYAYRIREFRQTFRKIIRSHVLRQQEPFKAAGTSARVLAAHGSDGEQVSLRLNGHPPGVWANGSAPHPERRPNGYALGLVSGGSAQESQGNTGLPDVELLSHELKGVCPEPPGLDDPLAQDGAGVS
Compound,Ki (Adenosine receptor A2a) [µM],Ki (Adenosine receptor A3) [µM],Ki (Adenosine receptor A1) [µM],Ki (Adenosine receptor A2b) [µM],Ratio Ki [3],Ratio Ki (CHO [1]),Ratio Ki (CHO [2])
CNC(=O)c1cnc(NC(=O)NC2CCCCC2)n2nc(-c3ccco3)nc12,1.52,18.7,8.99,> 30,0.48,0.08,5.91
CCOC(=O)c1cnc(NC2CCCCC2)n2nc(-c3ccco3)nc12,0.0589,0.131,0.141,> 10,1.08,0.45,2.39
CCCCCNc1ncc(C(=O)O)c2nc(-c3ccco3)nn12,26.9,26.3,10.4,> 10,0.39,1.02,0.39
CCOC(=O)c1cnc(NC2CC2)n2nc(-c3ccco3)nc12,0.0374,0.00952,0.0607,2.26,6.38,3.93,1.62
CCOC(=O)c1cnc(NC(c2ccccc2)c2ccccc2)n2nc(-c3ccco3)nc12,0.385,0.336,0.943,> 30,2.81,1.14,2.45
CCOC(=O)c1cnc(NCc2ccc(OC)cc2)n2nc(-c3ccco3)nc12,0.142,0.0576,1.25,4.81,21.7,2.46,8.8
CCOC(=O)c1cnc(NC(C)C)n2nc(-c3ccco3)nc12,0.103,0.00946,0.04,10,4.23,10.9,0.39
O=C(O)c1cnc(NC2CC2)n2nc(-c3ccco3)nc12,0.596,0.165,1.11,> 10,6.73,3.61,1.86
CCOC(=O)c1cnc(N)n2nc(-c3ccco3)nc12,0.00332,0.238,0.185,1.11,0.78,0.01,55.7
O=C(O)c1cnc(NCc2ccc(-c3ccccc3)cc2)n2nc(-c3ccco3)nc12,> 100,28.3,30.1,> 30,1.06,> 3.53,< 0.3
O=C(Cc1ccccc1)Nc1ncc(C(=O)NCCc2ccccc2)c2nc(-c3ccco3)nn12,0.0281,0.553,0.317,> 30,0.57,0.05,11.3
CCOC(=O)c1cnc(N(C)C)n2nc(-c3ccco3)nc12,6.48,0.275,13.4,> 10,48.7,23.6,2.07
CNC(=O)c1cnc(NC(=O)Cc2ccccc2)n2nc(-c3ccco3)nc12,0.0124,1.19,0.296,4.84,0.25,0.01,23.9
CCOC(=O)c1cnc(NCc2ccc(OC)c(OC)c2)n2nc(-c3ccco3)nc12,0.116,0.0387,0.315,13.3,8.14,3,2.71
CCNc1ncc(C(=O)O)c2nc(-c3ccco3)nn12,3.68,0.48,11.9,> 10,24.8,7.67,3.23
O=C(Nc1ncc(C(=O)NCCc2ccccc2)c2nc(-c3ccco3)nn12)NC1CCCCC1,0.773,4.22,> 100,> 30,> 23.7,0.18,> 129
CCOC(=O)c1cnc(NC)n2nc(-c3ccco3)nc12,0.104,0.00414,0.978,2.45,236,25.1,9.4
CCOC(=O)c1cnc(NCCOC)n2nc(-c3ccco3)nc12,0.292,0.105,2.27,> 10,21.6,2.78,7.77
CCOC(=O)c1cnc(NCc2ccc(Cl)cc2)n2nc(-c3ccco3)nc12,0.0732,0.0568,0.866,1.63,15.2,1.29,11.8
CCOC(=O)c1cnc(NCC2CCCCC2)n2nc(-c3ccco3)nc12,0.121,0.0412,0.432,> 10,10.5,2.94,3.57

# More lines, in order of falling Ki (Adenosine receptor A2a), values ahead:
Ki (Adenosine receptor A2a) [µM],Ki (Adenosine receptor A3) [µM],Ki (Adenosine receptor A1) [µM],Ki (Adenosine receptor A2b) [µM],Ratio Ki [3],Compound,Ratio Ki (CHO [1]),Ratio Ki (CHO [2])
18,15.9,> 100,> 30,> 6.29,O=C(O)c1cnc(NCc2ccc(C(F)(F)F)cc2)n2nc(-c3ccco3)nc12,1.13,> 5.55
12.4,5.52,5.76,> 30,1.04,COc1ccc(CNc2ncc(C(=O)O)c3nc(-c4ccco4)nn23)cc1,2.25,0.46
10.2,0.836,15.6,> 10,18.7,CCOC(=O)c1cnc(N2CCCC2)n2nc(-c3ccco3)nc12,12.2,1.53
1.19,0.751,2.73,> 10,3.63,Cc1ccc(CNc2ncc(C(=O)O)c3nc(-c4ccco4)nn23)cc1,1.58,2.29
0.235,0.321,0.231,> 10,0.72,CCOC(=O)c1cnc(NC2CCCCCC2)n2nc(-c3ccco3)nc12,0.73,0.98
0.215,0.0393,1.15,> 10,29.3,CCCCC(CC)CNc1ncc(C(=O)OCC)c2nc(-c3ccco3)nn12 (stereo not drawn),5.47,5.35
0.0434,0.035,0.0344,4.62,0.98,CCOC(=O)c1cnc(NC2CCCC2)n2nc(-c3ccco3)nc12,1.24,0.79
0.0258,0.282,0.428,2.49,1.52,CNC(=O)c1cnc(NCc2ccc(OC)c(OC)c2)n2nc(-c3ccco3)nc12,0.09,16.6
0.015,0.609,0.135,2.03,0.22,CNC(=O)c1cnc(N)n2nc(-c3ccco3)nc12,0.02,9
